Results: ChEMBL document CHEMBL1158468, “Synthesis, structure-activity relationships, and in vivo evaluation of N3-phenylpyrazinones as novel corticotropin-releasing factor-1 (CRF1) receptor antagonists” (J Med Chem, 2009)
pIC50: −log10 of the molar value. Each block holds one molecule with its values, some of them ahead of it. Calls of active or inactive are those of the source. The rule behind the calls is not given here.

Legend:
[1] = molecular target: T1, Corticotropin-releasing factor receptor 1 (Rattus norvegicus, UniProt P35353); test: Displacement of [125I]Tyr-ovine-CRF from CRF1 receptor in rat frontal cortex homogenate by gamma counting; format: tissue-based
T1 sequence (P35353 whole entry): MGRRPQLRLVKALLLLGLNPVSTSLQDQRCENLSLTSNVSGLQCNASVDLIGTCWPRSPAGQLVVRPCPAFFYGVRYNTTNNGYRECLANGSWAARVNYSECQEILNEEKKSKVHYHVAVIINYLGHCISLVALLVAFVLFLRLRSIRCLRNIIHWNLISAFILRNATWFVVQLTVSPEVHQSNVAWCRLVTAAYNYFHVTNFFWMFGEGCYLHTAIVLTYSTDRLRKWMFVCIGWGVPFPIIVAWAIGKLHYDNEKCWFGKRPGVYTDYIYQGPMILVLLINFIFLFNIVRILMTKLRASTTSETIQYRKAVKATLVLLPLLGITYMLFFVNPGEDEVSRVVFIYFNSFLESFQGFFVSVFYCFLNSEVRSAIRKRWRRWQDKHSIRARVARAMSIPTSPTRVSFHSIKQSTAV
Summary of the method: (§1)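 Washed homogenates of frozen rat frontal cortex (CRF1, 25 μg/well) or porcine choroid plexus (CRF2, 10 μg/well) in 50 mM Hepes pH 7.0, 10 mM MgCl2, 2 mM EGTA, protease inhibitors, 0.005% Triton X-100. Ligand 150 pM 125I-ovine-CRF (CRF1) or 100 pM 125I-sauvagine (CRF2). Incubation 2 h at 21 °C, then filtration and gamma counting. Nonspecific binding: 1 μM CRF1 reference antagonist or 1 μM α-helical CRF(9-41). IC50 from 5- or 10-point curves by nonlinear regression.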

[2] = (§2) Displacement of [125I]sauvagine from CRF2 receptor in pig choroid plexus homogenate by gamma counting; format: tissue-based, Sus scrofa; summary of the method: as §1
Sus scrofa = species on record: Sus scrofa; test: as §2; format: tissue-based; summary of the method: as §1
[3] = Octanol-water partition coefficient, log D at pH 7.4; format: physicochemical
[4] = molecular target: T2, Corticotropin-releasing factor receptor 1 (Homo sapiens, UniProt P34998); test: Antagonist activity at CRF1 receptor in human Y79 cells assessed as inhibition of CRF-stimulated cAMP production by HTRF method
T2 sequence (P34998 whole entry): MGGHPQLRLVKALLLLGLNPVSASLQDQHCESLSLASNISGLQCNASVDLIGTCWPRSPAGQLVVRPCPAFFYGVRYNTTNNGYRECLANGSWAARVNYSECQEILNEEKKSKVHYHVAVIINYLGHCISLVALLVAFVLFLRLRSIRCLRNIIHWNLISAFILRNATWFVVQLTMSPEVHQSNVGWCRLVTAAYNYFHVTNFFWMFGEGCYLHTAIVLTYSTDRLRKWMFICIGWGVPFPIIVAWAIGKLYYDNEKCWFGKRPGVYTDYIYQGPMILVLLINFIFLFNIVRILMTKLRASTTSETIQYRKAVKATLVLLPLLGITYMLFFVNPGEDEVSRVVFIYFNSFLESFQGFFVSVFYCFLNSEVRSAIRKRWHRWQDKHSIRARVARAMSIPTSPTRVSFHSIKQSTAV

[5] = Clearance in Sprague-Dawley rat at 2 mg/kg, iv; format: ADME, organism-based; parameters: dose 2 mg/kg, route intravenous; conditions: in vivo
Summary of the method: (§3)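 Male Sprague-Dawley rats; iv 2 mg/kg in PEG:ethanol 90:10 (v/v) at 1 mL/kg, or oral 10 mg/kg as 1% Tween 80 in 0.5% methylcellulose suspension at 3 mL/kg; n = 3 per route. Jugular catheter blood taken to 24 h postdose. Plasma was protein-precipitated with acetonitrile and assayed by LC/MS/MS.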

[6] = Volume of distribution at steady state in Sprague-Dawley rat at 2 mg/kg, iv; format: ADME, organism-based; parameters: dose 2 mg/kg, route intravenous; conditions: in vivo, read-out: Vdss; summary of the method: as §3
[7] = Half life in Sprague-Dawley rat at 2 mg/kg, iv; format: ADME, organism-based; parameters: dose 2 mg/kg, route intravenous; conditions: in vivo; summary of the method: as §3
[8] = AUC in Sprague-Dawley rat at 10 mg/kg, po; format: ADME, organism-based; parameters: dose 10 mg/kg, route oral; conditions: plasma; summary of the method: as §3
[9] = Cmax in Sprague-Dawley rat at 10 mg/kg, po; format: ADME, organism-based; parameters: dose 10 mg/kg, route oral; conditions: in vivo; summary of the method: as §3
[10] = Oral bioavailability in Sprague-Dawley rat at 10 mg/kg; format: ADME, organism-based; conditions: in vivo; summary of the method: as §3
Rattus norvegicus [11] = test: Hepatic blood flow in Sprague-Dawley rat at 2 mg/kg, iv; format: ADME, organism-based, Liver; parameters: dose 2 mg/kg, route intravenous; conditions: in vivo
[12] = Clearance in cynomolgus monkey at 2 mg/kg, iv; format: ADME, organism-based, Macaca fascicularis; parameters: dose 2 mg/kg, route intravenous; conditions: in vivo
Summary of the method: (§4)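 Cynomolgus monkeys, n = 3 per route. Iv dose 2 mg/kg in PEG:ethanol 90:10 (v/v), 1 mL/kg, sampled from jugular vein. Oral dose 10 mg/kg as suspension in 1% Tween in 0.5% methylcellulose, 3 mL/kg, sampled from femoral vein. Sampling to 24 h; plasma measured by LC/MS/MS.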

[13] = Volume of distribution at steady state in cynomolgus monkey at 2 mg/kg, iv; format: ADME, organism-based, Macaca fascicularis; parameters: dose 2 mg/kg, route intravenous; conditions: in vivo, read-out: Vdss; summary of the method: as §4
[14] = Half life in cynomolgus monkey at 2 mg/kg, iv; format: ADME, organism-based, Macaca fascicularis; parameters: dose 2 mg/kg, route intravenous; conditions: in vivo; summary of the method: as §4
[15] = AUC in cynomolgus monkey at 10 mg/kg, po; format: ADME, organism-based, Macaca fascicularis; parameters: dose 10 mg/kg, route oral; conditions: plasma; summary of the method: as §4
[16] = Cmax in cynomolgus monkey at 10 mg/kg, po; format: ADME, organism-based, Macaca fascicularis; parameters: dose 10 mg/kg, route oral; conditions: in vivo; summary of the method: as §4
[17] = Oral bioavailability in cynomolgus monkey at 10 mg/kg; format: ADME, organism-based, Macaca fascicularis; conditions: in vivo; summary of the method: as §4
Rattus norvegicus [18] = test: Plasma concentration in Sprague-Dawley rat at 1 mg/kg, po; format: ADME, organism-based; parameters: dose 1 mg/kg, route oral; conditions: in vivo
Rattus norvegicus [19] = test: Plasma concentration in Sprague-Dawley rat at 3 mg/kg, po; format: ADME, organism-based; parameters: dose 3 mg/kg, route oral; conditions: in vivo
Rattus norvegicus [20] = test: Plasma concentration in Sprague-Dawley rat at 10 mg/kg, po; format: ADME, organism-based; parameters: dose 10 mg/kg, route oral; conditions: in vivo
Rattus norvegicus [21] = test: Free plasma concentration in Sprague-Dawley rat at 1 mg/kg, po; format: ADME, organism-based; parameters: dose 1 mg/kg, route oral; conditions: in vivo
Rattus norvegicus [22] = test: Free plasma concentration in Sprague-Dawley rat at 3 mg/kg, po; format: ADME, organism-based; parameters: dose 3 mg/kg, route oral; conditions: in vivo
Rattus norvegicus [23] = test: Free plasma concentration in Sprague-Dawley rat at 10 mg/kg, po; format: ADME, organism-based; parameters: dose 10 mg/kg, route oral; conditions: in vivo
[24] = Unbound fraction in rat plasma after 3 hrs by equilibrium dialysis method; format: ADME, cell-free
Summary of the method: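 Rat plasma spiked with compound, then equilibrium-dialysed against isotonic phosphate buffer for 3 h at 37 °C. Compound in the plasma and buffer samples was quantified by LC/MS/MS after acetonitrile protein precipitation with internal standard. Unbound fraction was taken as the buffer-to-plasma concentration ratio.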

Rattus norvegicus [25] = test: Ex vivo displacement of [125I-Tyro]-sauvagine from CRF1 receptor in Sprague-Dawley rat parietal cortex at 1 mg/kg, po by autoradiography; format: functional
Summary of the method: (§5)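 Brains from orally dosed rats taken after the defensive withdrawal test. 20 μm cryostat sections preincubated 1 min, then incubated 20 min at 22–24 °C with 0.15–0.20 nM [125I-Tyro]sauvagine in 50 mM HEPES pH 7.2 buffer. Nonspecific binding from vehicle sections with 1 μM reference CRF1 antagonist. Parietal cortex occupancy read by autoradiography and computed relative to vehicle specific binding.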

Rattus norvegicus [26] = test: Ex vivo displacement of [125I-Tyro]-sauvagine from CRF1 receptor in Sprague-Dawley rat parietal cortex at 3 mg/kg, po by autoradiography; format: functional; summary of the method: as §5
Rattus norvegicus [27] = test: Ex vivo displacement of [125I-Tyro]-sauvagine from CRF1 receptor in Sprague-Dawley rat parietal cortex at 10 mg/kg, po by autoradiography; format: functional; summary of the method: as §5
Rattus norvegicus [28] = test: Anxiolytic activity in Sprague-Dawley rat assessed as decrease in latency to exit dark chamber at 1 mg/kg, po after 1 hr by defensive withdrawal test; format: functional; parameters: scale not given: the % may be the effect or the level left
Summary of the method: (§6)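 Male Sprague-Dawley rats (180–300 g), dosed po 1 h before testing in 0.25% methylcellulose suspension (bead-milled), 2 mL/kg. Blind observer recorded the latency to leave a dark chamber placed in an illuminated open field (all four paws out) over 15 min. ANOVA with Fisher's LSD, p < 0.05.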

Rattus norvegicus [29] = test: Anxiolytic activity in Sprague-Dawley rat assessed as decrease in latency to exit dark chamber at 3 mg/kg, po after 1 hr by defensive withdrawal test; format: functional; parameters: scale not given: the % may be the effect or the level left; summary of the method: as §6
Rattus norvegicus [30] = test: Anxiolytic activity in Sprague-Dawley rat assessed as decrease in latency to exit dark chamber at 10 mg/kg, po after 1 hr by defensive withdrawal test; format: functional; parameters: scale not given: the % may be the effect or the level left; summary of the method: as §6
Rattus norvegicus [31] = test: Anxiolytic activity in po dosed Sprague-Dawley rat assessed as minimal effective dose by defensive withdrawal test; format: functional; conditions: read-out: MED; summary of the method: as §6

- pIC50 [1]: 8.92
SMILES: CC[C@H](C1CC1)n1cc(Cl)nc(Nc2c(Cl)cc(C#N)cc2Cl)c1=O

- pIC50 [1]: 8.55
SMILES: CCC(C1CC1)n1cc(Cl)nc(Nc2c(Cl)cc(C#N)cc2Cl)c1=O (single isomer, unassigned)

- pIC50 [1]: 9.54
- pIC50 [2]: < 5.00
SMILES: COC[C@H](C1CC1)n1cc(Cl)nc(Nc2cc(C)c(OC)cc2C)c1=O

- pIC50 [1]: 8.24
SMILES: COC[C@H](C)n1cc(Cl)nc(Nc2cc(C)c(OC)cc2C)c1=O

- pIC50 [1]: 7.46
SMILES: Cc1cc(C)c(Nc2nc(Cl)cn([C@@H](CO)C3CC3)c2=O)c(C)c1

- pIC50 [1]: 9.03
SMILES: COc1cc(Br)c2c(c1)CCN2c1nc(Cl)cn([C@H](C)C2CC2)c1=O

- pIC50 [1]: 9.59
- pIC50 [2]: < 5.00
- Activity (Sus scrofa): inactive
- logD [3]: 4.35
- pIC50 [4]: 8.72
- clearance [5]: 170 mL/min/kg
- Vd [6]: 97 L/kg
- half-life [7]: 18 h
- AUC [8]: 0.36 µM·h
- Cmax [9]: 52 nM
- bioavailability [10]: 14%
- QH (Rattus norvegicus [11]): 55 mL/min/kg
- clearance [12]: 21 mL/min/kg
- Vd [13]: 7.7 L/kg
- half-life [14]: 9.3 h
- AUC [15]: 0.41 µM·h
- Cmax [16]: 32 nM
- bioavailability [17]: 2%
- concentration (Rattus norvegicus [18]): 4.9 nM
- concentration (Rattus norvegicus [19]): 14 nM
- concentration (Rattus norvegicus [20]): 76 nM
- Cp(f) (Rattus norvegicus [21]): 0.1 nM
- Cp(f) (Rattus norvegicus [22]): 0.29 nM
- Cp(f) (Rattus norvegicus [23]): 1.6 nM
- fraction unbound at 3 h [24]: 0.021
SMILES: COC[C@@H](C1CC1)n1cc(Cl)nc(Nc2cc(C)c(OC)cc2C)c1=O
- Activity (Rattus norvegicus [25]): 37%
- Activity (Rattus norvegicus [26]): 72%
- Activity (Rattus norvegicus [27]): 94%
- Activity (Rattus norvegicus [28]): <5%
- Activity (Rattus norvegicus [29]): 60%
- Activity (Rattus norvegicus [30]): 65%
- minimal effective dose (Rattus norvegicus [31]): 3 mg/kg

- pIC50 [1]: 8.34
SMILES: CC[C@H](C1CC1)n1cc(Cl)nc(N(CC)c2c(C)cc(C)cc2C)c1=O

- pIC50 [1]: 7.92
SMILES: COC[C@@H](C)n1cc(Cl)nc(Nc2c(C)cc(C)cc2C)c1=O

- pIC50 [1]: 6.04
SMILES: COC[C@@H](C1CC1)n1cc(Cl)nc(Nc2cc(C)c(OCc3ccccc3)cc2C)c1=O

- pIC50 [1]: 8.17
SMILES: COc1ccc(Nc2nc(C#N)cn([C@H](C)C3CC3)c2=O)c(C(F)(F)F)n1

- pIC50 [1]: 7.12
SMILES: CCC(CC)Cn1cc(Cl)nc(Nc2cc(C)c(OC)cc2C)c1=O

- pIC50 [1]: 5.92
SMILES: C=Cc1cn([C@H](C)C2CC2)c(=O)c(Nc2ccc(OC)nc2C(F)(F)F)n1
